The source of these data is ChEMBL document CHEMBL3616446, “Structure activity optimization of 6H-pyrrolo[2,3-e][1,2,4]triazolo[4,3-a]pyrazines as Jak1 kinase inhibitors” (Bioorg Med Chem Lett, 2015).

A short description of series [1]: Cmax in Sprague-Dawley rat at 10 mg/kg, po. It counts as ADME, organism-based. The arrangement: dose 10 mg/kg, route oral. As to conditions: in vivo.
Series [2] can be described thus: AUC (0 to infinity) in Sprague-Dawley rat at 10 mg/kg, po. It counts as ADME, organism-based. Also noted: dose 10 mg/kg, time infinity, route oral. The conditions noted are these: in vivo.
For the next series, the system named is UT7. The experiment in a line: Selectivity ratio for inhibition of JAK2 in human UT7 cells to inhibition of JAK1 in human TF1 cells. It counts as cell-based. An outline of the steps: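 Cell-based pSTAT read-outs. Jak1: IL-6-stimulated pSTAT3 in TF-1 cells. Jak2: Epo-stimulated pSTAT5 in UT-7 cells. Full-length endogenous Jak at cellular ATP levels. Run in 96-well format, some in 384-well. Ratio = Jak2 cellular value / Jak1 cellular value.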

The nature of series [3]: Metabolic stability in human microsomes assessed as compound remaining at 1 uM measured at 25 mins. It counts as ADME, Microsome. As to conditions: read-out: Stability. An outline of the steps: (§1)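 Microsomes at 0.25 mg protein with 1 mM NADPH and 1 µM compound, incubated 25 min at 37 °C; % parent remaining at 25 min. Rat: pooled male SD microsomes. Human: pooled male/female microsomes.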

Series [4] in a line: Metabolic stability in Sprague-Dawley rat microsomes assessed as compound remaining at 1 uM measured at 25 mins. It is filed as ADME, Microsome. As to conditions: read-out: Stability. An outline of the steps:
as §1

Series [5] can be described thus: Plasma clearance in Sprague-Dawley rat at 5 mg/kg, iv. It counts as ADME, organism-based.
In a further series the test system is Rattus norvegicus. The experiment in a line: Antiinflammatory activity in Lewis rat assessed as inhibition of concanavalin A-induced IFNgamma production administered 30 mins prior to concanavalin A challenge measured at 4 hrs by ELISA. It counts as functional. The arrangement: concentration or dose not given beside the values. (ELISA stands for enzyme-linked immunosorbent assay.)

Series [6] can be described thus: Oral bioavailability in Sprague-Dawley rat at 10 mg/kg. It is filed as ADME, organism-based. The conditions noted are these: in vivo.

On to `c1cc2c(ncc3nnc(C4CCCCC4)n32)[nH]1`, for which, in series [1], the concentration peaked (Cmax) at 170 ng/mL. Moreover, the AUC(0-inf) (commonly total exposure, with the tail of the curve extrapolated) in series [2] is 280 ng·h/mL.

Regarding `CCCS(=O)(=O)N[C@H]1CC[C@@H](c2nnc3cnc4[nH]ccc4n23)C1`, the Selectivity ratio with UT7 is > 20.

Turning to `O=S(=O)(N[C@@H]1CCC[C@@H](c2nnc3cnc4[nH]ccc4n23)C1)C1CC1` (racemic), the Selectivity ratio in the series with UT7 was > 10.

`O=S(=O)(N[C@H]1CC[C@@H](c2nnc3cnc4[nH]ccc4n23)C1)c1cccc(Cl)c1`: the Selectivity ratio with UT7 came out at 54. Moreover, the remaining at 25 min, 1 µM was found to be 8% in series [3] and 6% in series [4].

As to `O=S(=O)(N[C@H]1CC[C@@H](c2nnc3cnc4[nH]ccc4n23)C1)C1CC1`, the Selectivity ratio in the series on UT7 turned out to be 17. In addition, in series [1], the concentration peaked (Cmax) at 230 ng/mL. For the same molecule, the values for the remaining at 25 min, 1 µM in series [3] and in series [4] were 100% and 98%, respectively. Moreover, the clearance – broadly, a measure of how efficiently the substance is removed, as volume per time – in series [5] is 48.3 mL/min/kg. Besides, the “inhibition (INH)” value in the series with Rattus norvegicus was 55%. Further, the bioavailability (as a rule, dose-corrected exposure relative to a reference, in per cent) in series [6] was 29%. In series [2], this molecule returned a total exposure AUC(0-inf) of 1100 ng·h/mL.

With `O=S(=O)(N[C@H]1CC[C@@H](c2nnc3cnc4[nH]ccc4n23)C1)C1CCCC1`, in the series on UT7, the Selectivity ratio amounted to 100. The remaining at 25 min, 1 µM was found to be 90% in series [3] and 68% in series [4].

With `O=S(=O)(N[C@H]1CC[C@@H](c2nnc3cnc4[nH]ccc4n23)C1)c1ccccc1`, in the series on UT7, the Selectivity ratio stood at 34. The values for the remaining at 25 min, 1 µM in series [3] and in series [4] were 42% and 31%, respectively.

`CS(=O)(=O)N[C@H]1CC[C@@H](c2nnc3cnc4[nH]ccc4n23)C1`: in the series on UT7, the Selectivity ratio was 34.

Turning to `CCS(=O)(=O)N[C@H]1CC[C@@H](c2nnc3cnc4[nH]ccc4n23)C1`, the Selectivity ratio in the series on UT7 is 101. Moreover, in series [4], the remaining at 25 min, 1 µM was found to be 100%.

`O=S(=O)(N[C@H]1CC[C@@H](c2nnc3cnc4[nH]ccc4n23)C1)C1CCCCC1`: the Selectivity ratio in the series with UT7 is > 75.

In the case of `O=S(=O)(N[C@H]1CCC[C@@H](c2nnc3cnc4[nH]ccc4n23)C1)C1CC1` (racemic), in the series on UT7, the Selectivity ratio worked out at 9. For the same molecule, the peak level in series [1] (Cmax) was 10 ng/mL. Moreover, the “inhibition (INH)” value in the series with Rattus norvegicus stood at 0%. Also, the AUC(0-inf) in series [2] amounted to 50 ng·h/mL.

Consider `O=S(=O)(N[C@H]1CC[C@H](c2nnc3cnc4[nH]ccc4n32)CC1)C1CC1`, for which the Selectivity ratio in the series on UT7 was > 20.

For `COc1ccc(S(=O)(=O)N[C@H]2CC[C@@H](c3nnc4cnc5[nH]ccc5n34)C2)cc1`, in the series with UT7, the Selectivity ratio amounted to 26. Also, the remaining at 25 min, 1 µM in series [3] came to 35%; in series [4], 61%.

Take `O=S(=O)(N[C@H]1CC[C@@H](c2nnc3cnc4[nH]ccc4n23)C1)C1CCC1`: the Selectivity ratio with UT7 was 227. For the same molecule, the highest level in series [1] (Cmax) was 310 ng/mL. Moreover, the remaining at 25 min, 1 µM worked out at 85% in series [3] and 80% in series [4]. The same molecule showed a clearance in series [5] of 41.7 mL/min/kg. The “inhibition (INH)” value in the series with Rattus norvegicus worked out at 40%. For the same molecule, in series [6], the bioavailability is 32%. Moreover, in series [2], the AUC(0-inf) was 860 ng·h/mL.

For `O=S(=O)(N[C@]12CC[C@](c3nnc4cnc5[nH]ccc5n43)(CC1)CC2)C1CC1`, the Selectivity ratio in the series on UT7 was determined as 225. The concentration in series [1] peaked (Cmax) at 60 ng/mL. In series [5], the clearance was 51.7 mL/min/kg. Further, the “inhibition (INH)” value in the series with Rattus norvegicus was determined as 31%. In series [6], this molecule registered a bioavailability of 13%. For the same molecule, the AUC(0-inf) in series [2] is 410 ng·h/mL.
